For 5 molecules, IC50 results are on record in ChEMBL document CHEMBL1212892, “Tirucallane-type alkaloids from the bark of Dysoxylum laxiracemosum” (J Nat Prod, 2010).

Type in all cases: functional, cell-based
Test [1] relates to A549. Put plainly: Cytotoxicity against human A549 cells after 48 hrs by MTT assay. The note with it: A549, 48 h. The gist of the method: (§1)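 Cells grown in RPMI-1640 or DMEM with 10% FBS, 37 °C, 5% CO2. Adherent cells seeded at 1 × 10^5 cells/mL and left 12 h to attach before dosing; suspension cells seeded just before dosing. Compound at 0.0625, 0.32, 1.6, 8 and 40 µM in triplicate for 48 h, cisplatin positive control. Viability by MTT; IC50 by Reed and Muench method.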

For test [2], the system named is HL-60. Put plainly: Cytotoxicity against human HL60 cells after 48 hrs by MTT assay. The note with it: HL-60, 48 h. The procedure, abridged: as §1
Test [3] concerns SMMC-7721. Put plainly: Cytotoxicity against human SMMC7721 cells after 48 hrs by MTT assay. The note with it: SMMC-7721, 48 h. The procedure, abridged: as §1
For test [4], the system named is MCF7. Put plainly: Cytotoxicity against human MCF7 cells after 48 hrs by MTT assay. The note with it: MCF7, 48 h. The procedure, abridged: as §1
Test [5] has as its system SW480. Put plainly: Cytotoxicity against human SW480 cells after 48 hrs by MTT assay. The note with it: SW480, 48 h. The gist of the method:
as §1

For the molecule `CC(C)C(=O)c1cc([C@@H]2CC[C@]3(C)C4=CCC5C(C)(C)[C@H](O)CC[C@]5(C)[C@H]4CC[C@@]23C)c[nH]1` (stereo partly drawn) [LAXIRACEMOSIN A], the IC50 in test [1] worked out at 5.4 µM; in test [2], 3.1 µM; in test [3] it was 9.5 µM; in test [4], 16.8 µM; in test [5], 7.2 µM.

For the molecule `CC(C)C(=O)c1cc([C@@H]2CC[C@]3(C)C4=CCC5C(C)(C)C(=O)CC[C@]5(C)[C@H]4CC[C@@]23C)c[nH]1` (stereo partly drawn) [LAXIRACEMOSIN B], the IC50 is 13.4 µM in test [1]; 12.8 µM in test [2]; 19 µM in test [3]; over 20 µM in test [4]; over 20 µM in test [5].

In the case of `CC(C)(O)C(=O)c1cc([C@@H]2CC[C@]3(C)C4=CCC5C(C)(C)[C@H](O)CC[C@]5(C)[C@H]4CC[C@@]23C)c[nH]1` (stereo partly drawn) [LAXIRACEMOSIN D], the IC50 is over 20 µM in test [1]; 6.8 µM in test [2]; over 20 µM in test [3]; over 20 µM in test [4]; over 20 µM in test [5].

On to `C=C(C)C(=O)c1cc([C@@H]2CC[C@]3(C)C4=CCC5C(C)(C)[C@H](O)CC[C@]5(C)[C@H]4CC[C@@]23C)c[nH]1` (stereo partly drawn) [LAXIRACEMOSIN E], for which the IC50 in test [1] came to 3.7 µM; in test [2] it was 1.5 µM; in test [3], 2.7 µM; in test [4] it was 5.1 µM; in test [5], 3.7 µM.

Turning to `CC1(C)C2CC=C3[C@H](CC[C@@]4(C)[C@H](c5c[nH]c(C=O)c5)CC[C@]34C)[C@@]2(C)CC[C@H]1O` (stereo partly drawn) [LAXIRACEMOSIN F], the IC50 in test [1] is over 20 µM; in test [2], 15.7 µM; in test [3], 15.6 µM; in test [4], over 20 µM; in test [5], over 20 µM.
